From PMC6309585 (Investigational new drugs, 2018)

Legend:
[1] = tested on: GST; assay: Glutathione-S-transferase protein expression in colon and liver; format: in vivo, Apc^Min/+ mice; conditions: for GST protein expression: colon, RVT and BaP administered separately, compared to no treatment group; for Glutathione-S-transferase protein expression: liver, in comparison to control mice
How it was run: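 Western blot of total colon and liver protein: 10% SDS–PAGE, transfer to PVDF, mouse anti-GST and rabbit anti-GAPDH antibodies, detection with IRDye680 anti-mouse and IRDye800 anti-rabbit secondaries. GST signal was normalized to GAPDH. […] Values are mean ± SE, n = 10.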

[2] = Pharmacokinetics of BaP and RVT in plasma after oral gavage; format: in vivo, Apc^Min/+ mice; conditions: for half-life / Clearance (Cl) / Volume of distribution (Vd): plasma; for Clearance (Cl) / Volume of distribution (Vd): oral gavage, BaP 100 μg/kg bw, RVT 45 μg/kg bw, mean ± SE, n = 10
[3] = tested on: GST mRNA; assay: GST mRNA expression; format: in vivo, Apc^Min/+ mice; conditions: compared to the no treatment group
[4] = tested on: BaP-induced colon tumors; conditions: orally administered RVT; mice exposed to BaP compared to BaP alone; cited from earlier work
[5] = HPLC analysis of BaP organic and aqueous metabolites in plasma, colon and liver; format: in vivo, Apc^Min/+ mice; conditions: colon, RVT simultaneously or prior to BaP, compared to BaP alone
[6] = tested on: BaP-induced colon tumors; assay: BaP-induced colon tumors/adenomas; format: in vivo, Apc^Min/+ mice; conditions: RVT administration post BaP subchronic exposure; data not shown
[7] = tested on: DNA; assay: BaP-DNA adducts by 32P-postlabeling and TLC in colon and liver; format: in vivo, Apc^Min/+ mice
[8] = tested on: CYP1B1 mRNA; assay: CYP1B1 mRNA expression; format: in vivo, Apc^Min/+ mice; conditions: liver
[9] = tested on: GST; assay: GST activity in colon and liver; format: in vivo, Apc^Min/+ mice; conditions: liver; compared to BaP alone
How it was run: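 Colon and liver protein from Apc^Min/+ mice was assayed for GST activity with a commercial kit. […] Tissues were collected 60 days after exposure; n = 10 per group.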

[10] = tested on: DNA; assay: Oxidative DNA damage; format: in vivo, Apc^Min/+ mice; conditions: text: colon, Fig. 9B; RVT prior to and simultaneously with BaP; compared to BaP treatment only

SMILES	GST protein expression [1]	Glutathione-S-transferase protein expression [1]	Elimination rate (Kd) ([2]; male, ApcMin/+, mouse, in vivo, po) [h]	half-life ([2]; male, ApcMin/+, mouse, po) [h]	Clearance (Cl) [2] [mL/day/kg]	Volume of distribution (Vd) [2] [L/kg]	Decrease in GST mRNA expression ([3]; colon) [%]	Incidence, size and number of adenomas formed in the colon [4]	BaP aqueous metabolite levels [5]	BaP organic metabolite concentrations [5]	Reversal of BaP-induced carcinogenic effects (tumor count and size) [6]	Stable BaP-DNA adduct concentrations [7]	CYP1B1 mRNA expression [8]	GST activity [9]	GST mRNA expression ([3]; liver, RVT either simultaneously or prior to BaP treatment)	Base pair damage (apurinic/apyrimidinic sites) [10]
c1ccc2c(c1)cc1ccc3cccc4ccc2c1c34 [BaP, Benzo(a)pyrene]	increased	significantly decreased	0.17 ± 0.06	1.8 ± 0.018	2.4 ± 0.24	0.00058 ± 4.5e-05	50	–	–	–	–	–	–	–	–	–
Oc1ccc(C=Cc2cc(O)cc(O)c2)cc1 [RVT, 3,5,4′-trihydroxystilbene]	increased	significantly decreased	–	1 ± 0.011	1.9 ± 0.14	0.00044 ± 5e-05	–	decrease	increases	significantly decreased	failed to reverse	reduced	feeble expression	no significant changes	increase	significant reduction
